Data: PMC2225856 (The Journal of General Physiology, 1970)
Like-named read-outs stand apart in the source and are kept apart here. Bridge positions count the residues as written; N and C are the ends. Ends that are not written are not given here.

Legend:
toad urinary bladder [1] = conditions: cited from earlier work; for pD2 of reference agonist: Table II, ± SEM
toad urinary bladder [2] = test: Hydroosmotic response of the toad urinary bladder; format: cell-based, Bufo marinus; conditions: serosal bath, concentrations as high as 2.86 X 10^-6 M
How it was run: (§1)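 Bufo marinus, 150-250 g, both sexes, kept on moist peat moss and pithed. Bentley sac hemibladders filled with dilute Ringer were preincubated 2 h in stirred full-strength Ringer, then moved to the challenge bath. Water loss was read as sac weight loss at 30 min intervals; sacs were emptied, refilled with fresh dilute Ringer and placed in a fresh bath after each weighing.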

toad urinary bladder [3] = test: Noncompetitive antagonism of the hydroosmotic response; format: cell-based, Bufo marinus
How it was run: as §1

toad urinary bladder [4] = conditions: note added in proof; ref Chiu, P.J.S. and W.H. Sawyer. 1970; cited from earlier work
[5] = calculated on the basis of earlier data, ref Eggena et al. (18)

Molecule: [5-ornithine]-oxytocin
- pD2 of reference agonist (toad urinary bladder [1]; ref Havran et al. (22)): 4.92

Molecule: [8-arginine]-vasopressin (CYFQNCPRG-NH2; disulfide 1-6; UniProt P01185 20-28, looked up)
- pD2 of reference agonist (toad urinary bladder [1]; [5]): 9.40

Molecule: CCCCC[C@H](O)/C=C/[C@H]1[C@H](O)CC(=O)[C@@H]1CCCCCCC(=O)O [PGE1, prostaglandin E1]
- Hydroosmotic activity per se (bladder permeability to water) (toad urinary bladder [2]): did not increase the bladder permeability to water
- Effect on response to oxytocin-theophylline combination (toad urinary bladder [3]; 2.9 X 10^-7 M PGE1, 1 X 10^-9 M oxytocin + 4 X 10^-3 M theophylline, eight experiments): reduced by PGE1 to almost basal levels
- Effect on response to cyclic AMP-theophylline combination (toad urinary bladder [3]; 2.9 X 10^-7 M PGE1, 2.5 X 10^-3 M cyclic AMP + 4 X 10^-3 M theophylline, eight experiments): only minimally
- Maximal response to dibutyryl cyclic AMP in the presence of PGE1 (toad urinary bladder [3]; 2.9 X 10^-7 M PGE1, fraction of maximal response (0.80 without PGE1), ± SEM): 0.72
- Maximal response to theophylline in the presence of PGE1 (toad urinary bladder [3]; fraction of maximal response (0.78 without PGE1), ± SEM): 0.10
- Diminution in the maximal response to oxytocin in the presence of PGE1, average (toad urinary bladder [3]; fraction of maximal response, ± 0.10, considerable variation): 0.77

Molecule: [4-leucine]-oxytocin (CYILNCPLG; ends and bridges not checked; cysteine pairing not given here; UniProt P01178 20-28, looked up, variant Q4L)
- Inhibition of the hydroosmotic action of [8-arginine]-vasopressin and [8-arginine]-vasotocin (toad urinary bladder [4]): competitively in- hibits

Molecule: oxytocin
- pD2 of reference agonist (toad urinary bladder [1]; [5]): 8.63
- Maximal hydroosmotic response (toad urinary bladder [1]): 100%
